The results in this text go back to ChEMBL document CHEMBL1154950, “Biochemical analysis of cellular target of S-trityl-L-cysteine derivatives using affinity matrix” (Bioorg Med Chem Lett, 2010).

What all share (type): cell-based
Common to all, as to conditions: HCT-116

In assay [1] the target is T1, Kinesin-like protein KIF11 (Homo sapiens) (UniProt P52732).
T1 sequence (whole entry): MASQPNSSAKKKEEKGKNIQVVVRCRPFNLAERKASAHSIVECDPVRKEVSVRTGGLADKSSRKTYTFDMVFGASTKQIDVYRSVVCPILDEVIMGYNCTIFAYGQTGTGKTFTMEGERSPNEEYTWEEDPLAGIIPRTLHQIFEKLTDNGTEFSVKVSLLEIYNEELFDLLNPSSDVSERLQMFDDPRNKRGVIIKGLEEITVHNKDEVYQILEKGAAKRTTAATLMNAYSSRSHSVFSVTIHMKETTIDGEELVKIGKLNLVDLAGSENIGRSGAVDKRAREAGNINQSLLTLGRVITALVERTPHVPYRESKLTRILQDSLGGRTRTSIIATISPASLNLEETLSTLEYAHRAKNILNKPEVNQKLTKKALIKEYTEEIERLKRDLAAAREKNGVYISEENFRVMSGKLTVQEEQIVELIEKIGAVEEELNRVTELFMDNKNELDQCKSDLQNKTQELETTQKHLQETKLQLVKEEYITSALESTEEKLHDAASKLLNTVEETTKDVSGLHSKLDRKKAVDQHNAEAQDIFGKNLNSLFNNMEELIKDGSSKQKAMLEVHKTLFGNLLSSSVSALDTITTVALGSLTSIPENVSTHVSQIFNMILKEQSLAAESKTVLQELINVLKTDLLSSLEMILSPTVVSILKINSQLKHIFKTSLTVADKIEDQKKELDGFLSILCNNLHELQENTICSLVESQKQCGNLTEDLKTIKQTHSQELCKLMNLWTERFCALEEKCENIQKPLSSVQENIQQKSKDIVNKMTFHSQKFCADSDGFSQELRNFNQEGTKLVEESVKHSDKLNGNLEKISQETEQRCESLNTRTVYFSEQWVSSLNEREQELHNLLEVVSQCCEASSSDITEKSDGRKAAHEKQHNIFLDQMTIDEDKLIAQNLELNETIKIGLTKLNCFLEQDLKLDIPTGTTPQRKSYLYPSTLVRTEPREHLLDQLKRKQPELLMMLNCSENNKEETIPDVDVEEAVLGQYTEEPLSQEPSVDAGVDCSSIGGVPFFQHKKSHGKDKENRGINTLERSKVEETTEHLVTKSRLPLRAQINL
As to the kind of experiment: Competitive inhibition of affinity bead (R)-2-Amino-N-{2-[2-(2-amino-ethoxy)-ethoxy]-ethyl}-3-[(4-methoxy-phenyl)-diphenyl-methylsulfanyl]-propionamide binding to KSP in human HCT116 cells at 10 umol/L pretreated for 3 hrs by Western blot analysis.

In assay [2] the target is T1, Kinesin-like protein KIF11 (Homo sapiens). As to the kind of experiment: Competitive inhibition of affinity bead (R)-2-Amino-N-{2-[2-(2-amino-ethoxy)-ethoxy]-ethyl}-3-[(4-methoxy-phenyl)-diphenyl-methylsulfanyl]-propionamide binding to KSP in human HCT116 cells at >30 umol/L pretreated for 3 hrs by Western blot analysis.
Assay [3] shares this target. The experiment in a line: Displacement of affinity bead (R)-2-Amino-N-{2-[2-(2-amino-ethoxy)-ethoxy]-ethyl}-3-[(4-methoxy-phenyl)-diphenyl-methylsulfanyl]-propionamide from KSP in human HCT116 cells after 2 hrs by Western blot analysis. A digest of the protocol:
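This is a cell-free competition assay. Drug-immobilized or ethanolamine control beads were washed and resuspended in binding buffer containing DMSO or compound in DMSO. They were rotated for 2 h at 4 °C with 50 mg/mL BSA and 8 mg/mL HCT116 cytoplasmic extract (freeze–thaw lysate). Beads were washed three times, and KSP on the beads and in the supernatant was assessed by anti-KSP Western blot.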

For assay [4] the target is unchanged. The experiment in a line: Inhibition of affinity bead (R)-2-Amino-N-{2-[2-(2-amino-ethoxy)-ethoxy]-ethyl}-3-[(4-methoxy-phenyl)-diphenyl-methylsulfanyl]-propionamide binding to KSP in human HCT116 cells pretreated for 3 hrs by Western blot analysis.

SMILES strings stand for the structures. Calls of active or inactive are those of the source. The rule behind the calls is not given here.

Take `NS(=O)(=O)Nc1ccc(-c2ccc(C(F)(F)F)cn2)cc1`: the result in assay [1] was inactive. For the same compound, the outcome in assay [2] was Active.
As to `CC1(C)CC(=O)C2=C(C1)NC(=S)NC2c1cccc(O)c1` (stereo not drawn), in assay [1], the outcome was Active.
In the case of `N[C@@H](CSC(c1ccccc1)c1ccccc1)C(=O)O`, the outcome in assay [3] was inactive. The inhibition result in assay [4] was “inactive”.
In the case of `N[C@@H](CSC(c1ccccc1)(c1ccccc1)c1ccc(C(F)(F)F)cc1)C(=O)O`, in assay [1], the outcome was Active. Also, the Activity entry in assay [3] is “Dose-dependent effect”. The inhibition entry in assay [4] is “Active”.
